Results on 31 compounds are retold here after ChEMBL document CHEMBL3120124, “Lead optimization of HMBA to develop potent HEXIM1 inducers” (Bioorg Med Chem Lett, 2014).

Bounds are passed on as bounds.

The nature of data set [1]: Solubility of the compound in water. It is filed as physicochemical. An outline of the steps:
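Aqueous solubility was judged by the absence of precipitation in LNCaP cell culture medium at 100 μM.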

In data set [2] the target is T1, Protein HEXIM1 (Homo sapiens) (UniProt O94992).
T1 sequence (whole entry): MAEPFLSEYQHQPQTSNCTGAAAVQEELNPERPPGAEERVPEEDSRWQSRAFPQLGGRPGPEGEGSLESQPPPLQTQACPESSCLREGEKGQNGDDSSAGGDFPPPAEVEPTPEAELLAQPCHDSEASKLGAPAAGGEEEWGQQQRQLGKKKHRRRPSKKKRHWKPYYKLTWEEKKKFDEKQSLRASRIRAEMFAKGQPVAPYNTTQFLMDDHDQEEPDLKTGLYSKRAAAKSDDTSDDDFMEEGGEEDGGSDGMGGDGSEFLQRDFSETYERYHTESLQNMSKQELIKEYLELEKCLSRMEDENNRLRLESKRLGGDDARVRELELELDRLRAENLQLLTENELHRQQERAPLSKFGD
Kind of data set: Induction of HEXIM1 protein expression in human LNCAP cells at 100 uM after 24 hrs by Western blotting analysis relative to control. It is filed as cell-based. Summed up:
(§1)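 LNCaP prostate cancer cells were treated for 24 h with vehicle, HMBA (5 mM; positive control) or analog at 500 μM, and selected analogs also at 100 μM. HEXIM1 was assessed by Western blot of cell extracts using a HEXIM1 antibody, with β-actin as loading control. Band intensities were quantified by densitometry. Representative of three independent experiments.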

Data set [3] deals with T1, Protein HEXIM1 (Homo sapiens). Briefly: Induction of HEXIM1 protein expression in human LNCAP cells at 500 uM after 24 hrs by Western blotting analysis relative to control. It is filed as cell-based. An outline of the steps: as §1
On the technique in general: Immunoblotting shows a protein as a band on a membrane.

Data set [4] has the same target. Kind of data set: Induction of HEXIM1 protein expression in human LNCAP cells at 1 mM after 24 hrs by Western blotting analysis relative to control. It is filed as cell-based.
For data set [5] the target is unchanged. Kind of data set: Induction of HEXIM1 protein expression in human LNCAP cells at 0.5 mM after 24 hrs by Western blotting analysis relative to control. It is filed as cell-based. An outline of the steps:
as §1

For data set [6] the target is unchanged. Kind of data set: Induction of HEXIM1 protein expression in human LNCAP cells at 5 mM after 24 hrs by Western blotting analysis relative to control. It is filed as cell-based.
Data set [7] shares this target. Briefly: Induction of HEXIM1 protein expression in human LNCAP cells after 24 hrs by Western blotting analysis. It is filed as cell-based.
Data set [8] has the same target. Briefly: Induction of HEXIM1 protein expression in human LNCAP cells at 0.1 mM after 24 hrs by Western blotting analysis relative to control. It is filed as cell-based.
Data set [9] shares this target. Kind of data set: Induction of HEXIM1 protein expression in human LNCAP cells at 0.05 mM after 24 hrs by Western blotting analysis relative to control. It is filed as cell-based.
A further data set relates to LNCaP. Kind of data set: Cytotoxicity against human LNCAP cells assessed as change in cell morphology at 500 uM. It is filed as cell-based.

What is called solubility is how much of the substance goes into solution per volume. Read a high solubility as a readily soluble substance.

`CS(=O)(=O)NCCCNS(C)(=O)=O` showed a solubility in [1] of over 100 µM. Also, the fold change (FC) in data set [2] was determined as 0.21; in [3], 4.45.

With `CN(CC1CCC(CN(C)S(C)(=O)=O)CC1)S(C)(=O)=O` (configuration not stated), the solubility in data set [1] was over 100 µM. The fold change (FC) in data set [2] came to 0.41; in [3], 3.09.

As for `CS(=O)(=O)NCc1ccc(CNS(C)(=O)=O)cc1`, the fold change (FC) in [3] was 0.16.

In the case of `CC(=O)NCCCCCCNC(C)=O`, the figures for the fold change (FC) in [4], in [5] and in [6] were 23.6, 8.15 and 2.21, respectively.

In turn, `CC(=O)N(C)C1CCC(N(C)C(C)=O)CC1` (configuration not stated) came in with a solubility in [1] of over 100 µM. The results for the fold change (FC) in data set [2] and in data set [3] were 0.43 and 3.09, respectively.

For the compound `COc1ccc(CC(=O)NCCCCCCNC(C)=O)cc1`, the Activity entry in [7] was “Dose-dependent effect”. The solubility in data set [1] was over 100 µM. The fold change (FC) stood at 26.6 in [5]; 1.16 in data set [2]; 12.6 in data set [8]; 1.72 in [9]; 2.8 in [3].

Consider `CC(=O)N(C)CCCN(C)C(C)=O`, for which the fold change (FC) in [3] was determined as 0.44.

In the case of `COc1ccc(C(=O)NCCCCCCNC(C)=O)cc1`, in the data set with LNCaP, the Activity entry is “Toxic”. The fold change (FC) in data set [3] amounted to 1.93.

With `CC(=O)N(C)Cc1ccc(CN(C)C(C)=O)cc1`, the solubility in data set [1] was over 100 µM. In addition, the values for the fold change (FC) in [2] and in data set [3] were 3.8 and 2.2, respectively.

For `CN(CCCCCN(C)S(C)(=O)=O)S(C)(=O)=O`, in data set [3], the fold change (FC) worked out at 0.05.

In [1], `CN(CCCCCCN(C)S(C)(=O)=O)S(C)(=O)=O` displayed a solubility of over 100 µM. Moreover, the fold change (FC) in [2] is 1.55; in data set [3], 0.97.

In the case of `CC(=O)NC1CCC(NC(C)=O)CC1` (configuration not stated), the solubility in data set [1] was over 100 µM. Further, the fold change (FC) is 0.06 in data set [2] and 1.88 in [3].

As for `O=C(NCCCCCCNC(=O)c1ccccc1)c1ccccc1`, the fold change (FC) in data set [3] was 0.46.

For the compound `CC(=O)NCCCCCCNC(=O)c1ccc(Cl)c([N+](=O)[O-])c1`, the fold change (FC) in data set [3] was found to be 0.08.

As to `CN(C1CCC(N(C)S(C)(=O)=O)CC1)S(C)(=O)=O` (configuration not stated), the solubility in [1] is over 100 µM. The fold change (FC) in data set [2] was 1.22; in [3], 1.27.

For the compound `CS(=O)(=O)NCC1CCC(CNS(C)(=O)=O)CC1` (configuration not stated), the fold change (FC) in data set [3] is 1.24.

In [1], `CC(=O)NCCCCCCNC(=O)Oc1ccc(-c2ccccc2)cc1` returned a solubility of over 100 µM. Moreover, the fold change (FC) amounted to 0.61 in data set [2] and 1.07 in data set [3].

Regarding `CC(=O)N(C)CCCCCCN(C)C(C)=O`, the fold change (FC) in data set [3] is 0.25.

For `CC(=O)N(C)CC1CCC(CN(C)C(C)=O)CC1` (configuration not stated), the fold change (FC) in [3] was 1.38.

In the case of `CN(CCCN(C)S(C)(=O)=O)S(C)(=O)=O`, the solubility in data set [1] is over 100 µM. Further, the fold change (FC) is 0.67 in [2] and 2.86 in data set [3].

For `CC(=O)NCc1ccc(CNC(C)=O)cc1`, the fold change (FC) in data set [3] was 0.4.

With `CC(=O)NCCCCCNC(C)=O`, the fold change (FC) in data set [3] was 0.12.

Take `CS(=O)(=O)NC1CCC(NS(C)(=O)=O)CC1` (configuration not stated): in data set [3], the fold change (FC) turned out to be 0.67.

Consider `CCC(=O)NCCCCCCNC(=O)CC`, for which the Activity result in data set [7] was “Dose-dependent effect”. Further, in [1], the solubility is over 100 µM. Besides, the values for the fold change (FC) in data set [2] and in [3] were 1.34 and 4.45, respectively.

On to `CC(=O)N(C)CCCCCN(C)C(C)=O`, for which the fold change (FC) in data set [3] worked out at 0.05.

On to `CCCC(=O)NCCCCCCNC(=O)CCC`, for which, in data set [7], the Activity result is “Dose-dependent effect”. The solubility in data set [1] is over 100 µM. For the same compound, the fold change (FC) worked out at 1.23 in data set [2] and 4.89 in data set [3].

`CN(Cc1ccc(CN(C)S(C)(=O)=O)cc1)S(C)(=O)=O` displayed a solubility in data set [1] of over 100 µM. The fold change (FC) is 2 in data set [2] and 1.39 in data set [3].

For `CC(=O)NCC1CCC(CNC(C)=O)CC1` (configuration not stated), in the data set on LNCaP, the Activity result was “Toxic”. Moreover, the fold change (FC) in [3] stood at 2.14.

Consider `CS(=O)(=O)NCCCCCCNS(C)(=O)=O`, for which the fold change (FC) in data set [3] came to 0.31.

As to `CC(=O)NCCCNC(C)=O`, the fold change (FC) in [3] was determined as 0.68.

Take `CS(=O)(=O)NCCCCCNS(C)(=O)=O`: in [3], the fold change (FC) amounted to 0.22.
